Measurements reported in ChEMBL document CHEMBL5712085, “Inhibition of SMYD2 Sensitized Cisplatin to Resistant Cells in NSCLC Through Activating p53 Pathway” (2019).
Active and inactive are the calls of the source. The calls are words filed in the database; no cut-off is given here.

Tests used:
[1] = test system: NCI-H460; test: Cytotoxicity against human NCI-H460 cells assessed as inhibition of cell growth measured after 48 hrs by MTT assay; format: functional, cell-based; settings: Lung
Summary of the method: (§1)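 Cells were grown in RPMI-1640 with 10% FBS, seeded at 1 × 10^5 cells/ml, left overnight and treated with a range of concentrations for 48 h. MTT (2.5 mg/ml in PBS) was added for 4 h at 37°C. Plates were centrifuged, the medium removed and the formazan dissolved in DMSO. OD was read at 570 nm.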

[2] = test system: A549; test: Cytotoxicity against human A549 cells assessed as inhibition of cell growth measured after 48 hrs by MTT assay; format: functional, cell-based; settings: Lung; summary of the method: as §1
[3] = test system: NCI-H460; test: Potentiation of CDDP-induced apoptosis in human CDDP-resistant NCI-H460 cells assessed as viable cells at 2 uM measured after 48 hrs by annexin-V/PI staining based flow cytometry; format: functional; settings: NCI-H460, Lung, read-out: Activity
[4] = test system: NCI-H460; test: Induction of apoptosis in human NCI-H460 cells assessed as viable cells at 10 uM after 48 hrs by annexin-V/PI staining based flow cytometry (reference value: 98.42%); format: functional; settings: NCI-H460, Lung, read-out: Activity
[5] = test system: NCI-H460; test: Potentiation of CDDP-induced apoptosis in human NCI-H460 cells assessed as early apoptotic cells at 2 uM measured after 48 hrs by annexin-V/PI staining based flow cytometry; format: functional, Lung
[6] = test system: NCI-H460; test: Induction of apoptosis in human NCI-H460 cells assessed as late apoptotic cells at 10 uM after 48 hrs by annexin-V/PI staining based flow cytometry (reference value: 0.02%); format: functional, Lung
[7] = test system: A549; test: Potentiation of Taxol-induced cytotoxicity in human A549 cells assessed as cell viability at 2 uM measured after 48 hrs by MTT assay; format: functional, cell-based; settings: Lung
[8] = test system: NCI-H460; test: Induction of apoptosis in human CDDP-resistant NCI-H460 cells assessed as viable cells at 10 uM after 48 hrs by annexin-V/PI staining based flow cytometry (reference value: 95.44%); format: functional; settings: NCI-H460, Lung, read-out: Activity
[9] = test system: NCI-H460; test: Induction of apoptosis in human NCI-H460 cells assessed as early apoptotic cells at 10 uM after 48 hrs by annexin-V/PI staining based flow cytometry (reference value: 0.02%); format: functional, Lung
[10] = test system: NCI-H460; test: Potentiation of VCR-induced cytotoxicity in human NCI-H460 cells assessed as cell viability at 2 uM measured after 48 hrs by MTT assay; format: functional, cell-based; settings: Lung
[11] = test system: NCI-H460; test: Induction of apoptosis in human NCI-H460 cells assessed as necrotic cells at 10 uM after 48 hrs by annexin-V/PI staining based flow cytometry (reference value: 1.53%); format: functional, Lung
[12] = test system: A549; test: Potentiation of VCR-induced cytotoxicity in human A549 cells assessed as cell viability at 2 uM measured after 48 hrs by MTT assay; format: functional, cell-based; settings: Lung
[13] = test system: NCI-H460; test: Induction of apoptosis in human CDDP-resistant NCI-H460 cells assessed as early apoptotic cells at 10 uM after 48 hrs by annexin-V/PI staining based flow cytometry (reference value: 0.03%); format: functional, Lung
[14] = test system: NCI-H460; test: Potentiation of CDDP-induced apoptosis in human CDDP-resistant NCI-H460 cells assessed as late apoptotic cells at 2 uM measured after 48 hrs by annexin-V/PI staining based flow cytometry; format: functional, Lung
[15] = test system: NCI-H460; test: Potentiation of CDDP-induced apoptosis in human NCI-H460 cells assessed as late apoptotic cells at 2 uM measured after 48 hrs by annexin-V/PI staining based flow cytometry; format: functional, Lung
[16] = test system: NCI-H460; test: Potentiation of CDDP-induced apoptosis in human NCI-H460 cells assessed as viable cells at 2 uM measured after 48 hrs by annexin-V/PI staining based flow cytometry; format: functional; settings: NCI-H460, Lung, read-out: Activity
[17] = test system: NCI-H460; test: Induction of apoptosis in human CDDP-resistant NCI-H460 cells assessed as late apoptotic cells at 10 uM after 48 hrs by annexin-V/PI staining based flow cytometry (reference value: 0.03%); format: functional, Lung
[18] = test system: NCI-H460; test: Induction of apoptosis in human CDDP-resistant NCI-H460 cells assessed as necrotic cells at 10 uM after 48 hrs by annexin-V/PI staining based flow cytometry (reference value: 0.03%); format: functional, Lung
[19] = test system: NCI-H460; test: Potentiation of CDDP-induced apoptosis in human NCI-H460 cells assessed as necrotic cells at 2 uM measured after 48 hrs by annexin-V/PI staining based flow cytometry; format: functional, Lung
[20] = test system: NCI-H460; test: Potentiation of CDDP-induced apoptosis in human CDDP-resistant NCI-H460 cells assessed as necrotic cells at 2 uM measured after 48 hrs by annexin-V/PI staining based flow cytometry; format: functional, Lung
[21] = test system: NCI-H460; test: Potentiation of Taxol-induced cytotoxicity in human NCI-H460 cells assessed as cell viability at 2 uM measured after 48 hrs by MTT assay; format: functional, cell-based; settings: Lung
[22] = test system: NCI-H460; test: Potentiation of CDDP-induced apoptosis in human CDDP-resistant NCI-H460 cells assessed as early apoptotic cells at 2 uM measured after 48 hrs by annexin-V/PI staining based flow cytometry; format: functional, Lung
[23] = test system: Mus musculus; test: Downregulation of p53K370me protein expression in Balb/c mouse tumor xenografted with CDDP-resistant NCI-H460 cells at 40 mg/kg/day ip by Western blot analysis; format: functional, organism-based
Summary of the method: (§2)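 Excised tumors came from NCI-H460/CDDP flank xenografts in male BALB/c mice (saline, inhibitor 40 mg/kg daily i.p., CDDP 4.0 mg/kg every 3 days i.p., or the combination; 2 weeks). They were stored at −80°C. Protein extracts were run on 10–15% SDS-PAGE, transferred to PVDF, probed with primary and HRP secondary antibodies, detected by ECL and normalized to β-actin.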

[24] = test system: NCI-H460; test: Antitumor activity against human CDDP-resistant NCI-H460 cells xenografted in Balb/c mouse assessed as inhibition of tumor growth at 40 mg/kg/day i.p in presence of cisplatin; format: functional, organism-based; settings: Lung, route ip
Summary of the method: (§3)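 Male BALB/c mice aged 7–8 weeks received NCI-H460/CDDP cells (5 × 10^6 in 100 μl PBS) subcutaneously into the right flank. At a mean tumor volume of 100 mm3, mice were randomized (n = 6 per group) to saline, inhibitor 40 mg/kg once daily i.p., CDDP 4.0 mg/kg every 3 days i.p., or the combination. Tumor growth was followed for 2 weeks.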

[25] = test system: NCI-H460; test: Antitumor activity against human CDDP-resistant NCI-H460 cells xenografted in Balb/c mouse assessed as slight decrease in tumor growth at 40 mg/kg/day i.p; format: functional, organism-based; settings: Lung, route ip; summary of the method: as §3
[26] = test system: Mus musculus; test: Downregulation of p53K370me protein expression in Balb/c mouse tumor xenografted with CDDP-resistant NCI-H460 cells at 40 mg/kg/day ip by Western blot analysis in presence of cisplatin; format: functional, organism-based; summary of the method: as §2

## CCC1=C[C@@H]2CN(C1)Cc1c([nH]c3ccccc13)[C@@](C(=O)OC)(c1cc3c(cc1OC)N(C)[C@H]1[C@@](O)(C(=O)OC)[C@H](OC(C)=O)[C@]4(CC)C=CCN5CC[C@]31[C@@H]54)C2
[1]
  Activity: Dose-Dependent Effect
[2]
  Activity: Dose-Dependent Effect

## CCN(C(=O)CO)[C@H]1CN(/C(=N\C#N)Nc2cccc(OC(F)F)c2)N=C1c1ccc(Cl)c(Cl)c1
[3]
  viability at 2 µM: 8.94%
[4]
  viability at 10 µM: 97.6%
[5]
  Activity: 14.7%
[6]
  Activity: 0.26%
[7]
  Activity: inactive
[8]
  viability at 10 µM: 85.2%
[9]
  Activity: 0.03%
[10]
  Activity: inactive
[11]
  Activity: 2.08%
[12]
  Activity: inactive
[13]
  Activity: 1.53%
[14]
  Activity: 66.1%
[15]
  Activity: 84.74%
[16]
  viability at 2 µM: 0.5%
[17]
  Activity: 7.55%
[18]
  Activity: 4.72%
[19]
  Activity: 0.04%
[20]
  Activity: 19.75%
[21]
  Activity: inactive
[22]
  Activity: 5.21%

## CC(=O)O[C@H]1C(=O)[C@@]2(C)[C@H]([C@H](OC(=O)c3ccccc3)[C@]3(O)C[C@H](OC(=O)[C@H](O)[C@@H](NC(=O)c4ccccc4)c4ccccc4)C(C)=C1C3(C)C)[C@]1(OC(C)=O)CO[C@@H]1C[C@@H]2O
[1]
  Activity: Dose-Dependent Effect
[2]
  Activity: Dose-Dependent Effect

## O=C1COc2c(CCNCCN(C(=O)CCNCCc3ccc(Cl)c(Cl)c3)C3CCCCC3)ccc(O)c2N1
[23]
  inhibition: Active
[24]
  Activity: Active
[25]
  Activity: Active
[26]
  inhibition: Active

## CC[C@]1(O)C[C@H]2CN(CCc3c([nH]c4ccccc34)[C@@](C(=O)OC)(c3cc4c(cc3OC)N(C=O)[C@H]3[C@@](O)(C(=O)OC)[C@H](OC(C)=O)[C@]5(CC)C=CCN6CC[C@]43[C@@H]65)C2)C1
[1]
  Activity: Dose-Dependent Effect
[2]
  Activity: Dose-Dependent Effect
